Series [1] is described as follows: Induction of morphine release at 37.5 nmol in presence of HSA assessed as morphine level per mg of protein by UPLC. The note with it: human.
Series [2] is described as follows: Induction of morphine release at 37.5 nmol in presence of butyryl choline esterase assessed as morphine level per mg of protein by UPLC. To be noted: isolated protein.
Series [3] is described as follows: Induction of morphine release at 37.5 nmol in presence of guinea pig plasma assessed as morphine level per ml plasma by UPLC. Format: cell-free, Cavia porcellus. In outline: (§1)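 Rates were taken from the linear 0–15 min time points. The mix held 37.5 nmol PDB initial and 150 µl plasma or enzyme sample (BCE 0.5 U/ml, HSA 25 mg/ml) in 300 µl total at 37 °C. After ANDM deproteinisation, morphine was measured by UPLC. Rates are expressed per ml of plasma or of enzyme sample at its human-plasma level.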

Series [4] concerns Plasma. The series can be described thus: Induction of morphine release at 37.5 nmol in presence of human plasma assessed as morphine level per ml plasma by UPLC. In kind it is cell-free. The gist of the method: as §1
Series [5] deals with Plasma. The series can be described thus: Induction of morphine release at 37.5 nmol in presence of rat plasma assessed as morphine level per ml plasma by UPLC. Format: cell-free. The gist of the method:
as §1

The test system of series [6] is Plasma. The series can be described thus: Induction of morphine release at 37.5 nmol in presence of mouse plasma assessed as morphine level per ml plasma by UPLC. In kind it is cell-free. In outline:
as §1

Series [7] in a line: Induction of morphine release at 37.5 nmol in presence of 25 mg/ml HSA assessed as morphine level after 15 mins by UPLC. The note with it: human, 0.25 h. In outline: (§2)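 PDB (37.5 nmol initial) incubated at 37 °C in 300 µl total with 150 µl sample: purified human serum BCE (0.5 U/ml) or HSA (25 mg/ml), both equivalent to 50% of serum levels, or 50% human plasma in PBS. Aliquots taken over time, mixed with 2 vol ice-cold 10% DMSO in acetonitrile, centrifuged. Supernatant run on UPLC. Morphine quantified from morphine standard curve (1.6–1.75 min peak area).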

Series [8] can be described thus: Induction of morphine release at 37.5 nmol in presence of 25 mg/ml HSA assessed as morphine level after 2 to 6 hrs by UPLC. To be noted: human. In outline:
as §2

Series [9] is described as follows: Induction of morphine release at 37.5 nmol in presence of 0.5 U/ml butyryl choline esterase assessed as morphine level after 15 mins by UPLC. Format: physicochemical. To be noted: isolated protein, 0.25 h. The gist of the method: as §2
Series [10] can be described thus: Induction of morphine release at 37.5 nmol in presence of 0.5 U/ml butyryl choline esterase assessed as morphine level after 3 to 6 hrs by UPLC. Format: physicochemical. The note with it: isolated protein. In outline: as §2
The test system of series [11] is Plasma. In words: Induction of morphine release at 37.5 nmol in presence of 50% human plasma after 15 mins by UPLC. Format: cell-free. The note with it: 0.25 h. The gist of the method: as §2
The subject of series [12] is Plasma. The series can be described thus: Induction of morphine release at 37.5 nmol in presence of 50% human plasma after 6 hrs by UPLC. In kind it is cell-free. In outline:
as §2

Series [13] can be described thus: Induction of morphine release at 37.5 nmol in presence of 50% mouse plasma assessed as disappearance of compound peak during 5 to 10 mins at 250 uM. Format: cell-free. The note with it: read-out: Activity. The gist of the method: (§3)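 PDA (250 µM) incubated with 50% plasma in PBS at 37 °C. Aliquots were withdrawn at intervals, quenched with 2 vol ice-cold 10% DMSO/acetonitrile and centrifuged. The supernatant was analysed by UPLC, following the PDA peak (4.3–4.4 min) and the morphine peak. Morphine was calculated from a morphine standard curve.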

The nature of series [14]: Induction of morphine release at 37.5 nmol in presence of 50% human plasma assessed as disappearance of compound peak during 5 to 10 mins at 250 uM. In kind it is cell-free. To be noted: read-out: Activity. The gist of the method: as §3
Series [15] is described as follows: Induction of morphine release at 37.5 nmol in presence of 50% rat plasma assessed as disappearance of compound peak during 5 to 10 mins at 250 uM. In kind it is cell-free. To be noted: read-out: Activity. In outline:
as §3

A short description of series [16]: Induction of morphine release at 37.5 nmol in presence of 50% guinea pig plasma assessed as disappearance of compound peak during 5 to 10 mins at 250 uM. In kind it is cell-free, Cavia porcellus. To be noted: read-out: Activity. The gist of the method: as §3
The nature of series [17]: Stability in PBS solution up to 24 hrs. In kind it is physicochemical. The note with it: buffer. In outline: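 PDA incubated in PBS under the plasma-incubation conditions for up to 24 h, then analysed by UPLC.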
Another series relates to SK-N-SH. The series can be described thus: Induction of morphine release in human SK-N-SH cells assessed as morphine induced inhibition of forskolin-induced cAMP production ny chemiluminescent assay. In kind it is cell-based. In outline:
(§4)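 PDA (0.8 mM) was preincubated 24 h with PBS or 50% human plasma. SK-N-SH cells were switched to serum-free medium, exposed to the solutions (equivalent to 5 µM prodrug) for 15 min, then given 5 µM forskolin or vehicle for 15 min. Cells were rinsed and lysed, and cAMP was measured by chemiluminescent assay against a cAMP standard curve.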

A short description of series [18]: Induction of morphine release in PBS solution assessed as morphine induced inhibition of forskolin-induced cAMP production ny chemiluminescent assay. Format: physicochemical. The note with it: buffer. The gist of the method:
as §4
A general note: Cyclic AMP is a second messenger, typically raised through Gs and lowered through Gi signalling.

Turning to `CN1CC[C@]23c4c5ccc(OC(=O)c6ccc(OCC(=O)NCCOCCOCCNC(=O)OC(C)(C)C)cc6)c4O[C@H]2[C@@H](O)C=C[C@H]3[C@H]1C5`, the Activity in series [1] came out at 0.3 nmol/min; in series [2], 0.8 nmol/min; in series [3], 2.9 nmol/min; with Plasma [4], 1.1 nmol/min; in the series with Plasma [5], 4.2 nmol/min; with Plasma [6] it was 20.9 nmol/min. The Activity in [7] was determined as 1%; in [8], 2%; in [9], 2.5%; in series [10], 4%; in the series with Plasma [11], 4%; with Plasma [12], 20%.

Take `CN1CC[C@]23c4c5ccc(OC(=O)CCC(=O)OC(C)(C)C)c4O[C@H]2[C@@H](O)C=C[C@H]3[C@H]1C5`: the metabolised at 250 µM in series [13], in series [14], in series [15] and in series [16] was over 90% each time. In addition, in series [17], the Stability entry was “Stable”. Moreover, the Activity entry in the series with SK-N-SH was “Active”; in [18], “Not Active”.

The record behind these values is ChEMBL document CHEMBL1268883, “Plasma-mediated release of morphine from synthesized prodrugs” (Bioorg Med Chem Lett, 2010).
